In ChEMBL document CHEMBL1158460, “Heterobiaryl human immunodeficiency virus entry inhibitors” (J Med Chem, 2009):

Columns and labels:
[1] = system: Human immunodeficiency virus; test: Antiviral activity against HIV isolate 584.000 054 by replication assay; type: functional, organism-based; conditions: Human immunodeficiency virus 1, isolate 584.000 054
[2] = Cytotoxicity against human U87 cells coexpressing CD4, CxCR4 receptors after 72 hrs; type: cell-based, U-87MG ATCC; conditions: U87 cells coexpressing CD4 and CXCR4 receptors
[3] = system: Human immunodeficiency virus; test: Antiviral activity against HIV isolate 584.000 063 by replication assay; type: functional, organism-based; conditions: Human immunodeficiency virus 1, isolate 584.000 063
[4] = system: Human immunodeficiency virus 1; test: Antiviral activity against HIV1 expressed in 293T cells assessed as protection against viral M33 envelope infection in human U87 cells coexpressing CD4, CCR5 receptors after 72 hrs by luciferase reporter gene pseudoviral assay; type: functional, organism-based; conditions: Human immunodeficiency virus 1, HEK-293T
Method in brief: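 Pseudovirions carry an R5-using envelope cloned from a primary virus isolate. Anti-HIV-1 activity was taken as the 50% inhibitory dose against these pseudovirions.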

[5] = system: Human immunodeficiency virus; test: Antiviral activity against HIV isolate 584.000 017 by replication assay; type: functional, organism-based; conditions: Human immunodeficiency virus 1, isolate 584.000 017
[6] = system: Human immunodeficiency virus; test: Antiviral activity against HIV isolate 584.000 220 by replication assay; type: functional, organism-based; conditions: Human immunodeficiency virus 1, isolate 584.000 220
[7] = system: Human immunodeficiency virus; test: Antiviral activity against HIV isolate 589.000 033 by replication assay; type: functional, organism-based; conditions: Human immunodeficiency virus 1, isolate 589.000 033
[8] = system: Human immunodeficiency virus; test: Antiviral activity against HIV isolate 584.000.098 by replication assay; type: functional, organism-based; conditions: Human immunodeficiency virus 1, isolate 584.000.098
[9] = system: Human immunodeficiency virus; test: Antiviral activity against HIV isolate 584.000 031 by replication assay; type: functional, organism-based; conditions: Human immunodeficiency virus 1, isolate 584.000 031
[10] = system: Human immunodeficiency virus; test: Antiviral activity against HIV isolate 584.000 060 by replication assay; type: functional, organism-based; conditions: Human immunodeficiency virus 1, isolate 584.000 060
[11] = system: Human immunodeficiency virus; test: Antiviral activity against HIV isolate 584.000 066 by replication assay; type: functional, organism-based; conditions: Human immunodeficiency virus 1, isolate 584.000 066
[12] = Inhibition of HIV1 3B recombinant gp120/sCD4 binding interaction by ELISA
Method in brief: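 Competitive ELISA of soluble CD4 binding to gp120 from HIV IIIB. Bound CD4 was detected with an anti-CD4 monoclonal antibody, then a peroxidase-labelled anti-mouse antibody. The read-out was the 50% inhibitory dose.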

[13] = system: Human immunodeficiency virus; test: Antiviral activity against HIV isolate 584.000 227 by replication assay; type: functional, organism-based; conditions: Human immunodeficiency virus 1, isolate 584.000 227
[14] = system: Human immunodeficiency virus; test: Antiviral activity against HIV isolate 584.000 058 by replication assay; type: functional, organism-based; conditions: Human immunodeficiency virus 1, isolate 584.000 058
[15] = system: Human immunodeficiency virus; test: Antiviral activity against HIV isolate 584.000 030 by replication assay; type: functional, organism-based; conditions: Human immunodeficiency virus 1, isolate 584.000 030

SMILES | CC50 at 72 h [2] [µM] | IC50 [4] [µM] | IC50 [12] [µM] | other results
COc1ncc(OC)c2c(C(=O)C(=O)N3CCN(C(=O)c4ccccc4)CC3)c[nH]c12 | > 40 | 0.026 | 2.4 | IC50 [1]: 7.13 µM; IC50 [3]: 0.017 µM; IC50 [5]: > 10 µM; IC50 [6]: 0.004 µM; IC50 [7]: 0.034 µM; IC50 [8]: 0.425 µM; IC50 [9]: 0.24 µM; IC50 [10]: 0.014 µM; IC50 [11]: 0.011 µM; IC50 [13]: 0.022 µM; IC50 [14]: 0.06 µM; IC50 [15]: 0.03 µM
COc1ccnc2[nH]cc(C(=O)C(=O)N3CCN(C(=O)c4ccccc4)C[C@H]3C)c12 | > 40 | 0.008 | 0.93 | IC50 [1]: 5.53 µM; IC50 [3]: 0.046 µM; IC50 [5]: > 10 µM; IC50 [6]: 0.005 µM; IC50 [7]: 0.027 µM; IC50 [8]: 0.394 µM; IC50 [9]: 8.02 µM; IC50 [10]: 0.024 µM; IC50 [11]: 0.19 µM; IC50 [13]: 0.423 µM; IC50 [14]: 0.038 µM; IC50 [15]: 0.029 µM
C[C@@H]1CN(C(=O)c2ccccc2)CCN1C(=O)C(=O)c1ccc(-c2cc[nH]n2)nc1 | > 40 | 1 | > 10 | 
COc1cc(-c2cc(C)no2)ccc1C(=O)C(=O)N1CCN(C(=O)c2ccccc2)C[C@H]1C | > 40 | < 0.005 | 0.23 | IC50 [1]: 3.51 µM; IC50 [3]: 0.025 µM; IC50 [5]: > 10 µM; IC50 [6]: 0.003 µM; IC50 [7]: 0.011 µM; IC50 [8]: 0.301 µM; IC50 [9]: 8.97 µM; IC50 [10]: 0.017 µM; IC50 [11]: 0.273 µM; IC50 [13]: 1.82 µM; IC50 [14]: 0.022 µM; IC50 [15]: 0.013 µM
C[C@@H]1CN(C(=O)c2ccccc2)CCN1C(=O)C(=O)c1ccc(-c2cc[nH]n2)cc1F | > 40 | 0.046 | 1.1 | 
C[C@@H]1CN(C(=O)c2ccccc2)CCN1C(=O)C(=O)c1ccc(-c2ccncc2)cc1 | > 40 | 2.5 |  | 
C[C@@H]1CN(C(=O)c2ccccc2)CCN1C(=O)C(=O)c1ccc(-c2nccs2)cc1 | > 40 | 0.63 | > 10 | 
C[C@@H]1CN(C(=O)c2ccccc2)CCN1C(=O)C(=O)c1ccc(-n2cccn2)cc1 | > 40 | 1.2 | > 7.5 | 
Cc1nc(-c2ccc(C(=O)C(=O)N3CCN(C(=O)c4ccccc4)C[C@H]3C)cc2)cs1 | > 40 | 5.4 |  | 
C[C@@H]1CN(C(=O)c2ccccc2)CCN1C(=O)C(=O)c1ccc(N2CCCC2)cc1 | > 40 | 6.7 | > 10 | 
C[C@@H]1CN(C(=O)c2ccccc2)CCN1C(=O)C(=O)c1ccc(-c2ccccn2)s1 | > 40 | 13 |  | 
Cc1cc(-c2ccc(C(=O)C(=O)N3CCN(C(=O)c4ccccc4)C[C@H]3C)cc2F)on1 | > 40 | 0.13 | > 10 | 
C[C@@H]1CN(C(=O)c2ccccc2)CCN1C(=O)C(=O)c1ccc(-c2cnco2)c(Cl)c1 | > 40 | < 0.005 | 0.236 | 
C[C@@H]1CN(C(=O)c2ccccc2)CCN1C(=O)C(=O)c1ccc(-c2cc[nH]n2)cc1O | > 40 | 2.2 | > 10 | 
C[C@@H]1CN(C(=O)c2ccccc2)CCN1C(=O)C(=O)c1ccc(-c2cc[nH]n2)cc1N | > 40 | 0.078 | 5.9 | 
C[C@@H]1CN(C(=O)c2ccccc2)CCN1C(=O)C(=O)c1ccc(-c2cnco2)cc1 | > 40 | 0.25 |  | 
CC(=O)c1ccc(-c2ccc(C(=O)C(=O)N3CCN(C(=O)c4ccccc4)C[C@H]3C)cc2)s1 | > 40 | 1.6 |  | 
Cc1cc(-c2ccc(C(=O)C(=O)N3CCN(C(=O)c4ccccc4)C[C@H]3C)cc2)on1 | > 40 | 0.33 | > 10 | 
C[C@@H]1CN(C(=O)c2ccccc2)CCN1S(=O)(=O)c1ccc(-c2cnco2)s1 | > 40 | 1.2 |  | 
COc1cc(C(=O)C(=O)N2CCN(C(=O)c3ccccc3)C[C@H]2C)ccc1-c1cc(C)no1 | > 40 | 0.83 | > 10 | 
C[C@@H]1CN(C(=O)c2ccccc2)CCN1C(=O)C(=O)c1ccc(-c2ncccc2F)cc1 | > 40 | 2 |  | 
C[C@@H]1CN(C(=O)c2ccccc2)CCN1C(=O)C(=O)c1ccc(-c2cscn2)cc1 | > 40 | 0.42 |  | 
C[C@@H]1CN(C(=O)c2ccccc2)CCN1C(=O)C(=O)c1ccc(-c2ccn[nH]2)cc1Cl | > 40 | 0.25 | 4.6 | 

SMILES | CC50 at 72 h [2] [µM] | IC50 [4] [µM] | IC50 [12] [µM] | other results
COc1cc(-c2ccn[nH]2)ccc1C(=O)C(=O)N1CCN(C(=O)c2ccccc2)C[C@H]1C | > 40 | < 0.005 | 0.56 | 
COc1cc(C(=O)C(=O)N2CCN(C(=O)c3ccccc3)C[C@H]2C)ccc1-c1cc[nH]n1 | > 40 | 0.056 | 2.5 | 
Cc1cc(-c2ccc(C(=O)C(=O)N3CCN(C(=O)c4ccccc4)C[C@H]3C)c(O)c2)on1 | > 40 | 7.3 | > 10 | 
CNc1cc(-c2cc[nH]n2)ccc1C(=O)C(=O)N1CCN(C(=O)c2ccccc2)C[C@H]1C | > 40 | > 10 |  | 
C[C@@H]1CN(C(=O)c2ccccc2)CCN1S(=O)(=O)c1ccc(-c2ccccn2)s1 | > 40 | 5.4 |  | 
C[C@@H]1CN(C(=O)c2ccccc2)CCN1C(=O)C(=O)c1ccc(-c2ccsc2)cc1 | > 40 | 0.54 |  | 
COc1cc(C(=O)C(=O)N2CCN(C(=O)c3ccccc3)C[C@H]2C)ccc1-c1cnco1 | > 40 | 0.05 | 0.78 | 
C[C@@H]1CN(C(=O)c2ccccc2)CCN1C(=O)C(=O)c1cccc(-c2ccccn2)c1 | > 40 | 23 |  | 
C[C@@H]1CN(C(=O)c2ccccc2)CCN1C(=O)C(=O)c1ccc(-c2cncs2)cc1 | > 40 | 0.32 |  | 
Cc1ccc(-c2ccc(C(=O)C(=O)N3CCN(C(=O)c4ccccc4)C[C@H]3C)cc2)o1 | > 40 | 2.8 | > 10 | 
C[C@@H]1CN(C(=O)c2ccccc2)CCN1C(=O)C(=O)c1ccc(N2CCOC2=O)cc1 | > 40 | 12 | > 10 | 
Cc1cc(-c2cc[nH]n2)ccc1C(=O)C(=O)N1CCN(C(=O)c2ccccc2)C[C@H]1C | > 40 | 1.1 | > 10 | 
COc1cnc(-n2ccnn2)c2[nH]cc(S(=O)(=O)N3CCN(C(=O)c4ccccc4)C[C@H]3C)c12 | > 40 | 0.007 | 0.215 | 
C[C@@H]1CN(C(=O)c2ccccc2)CCN1C(=O)C(=O)c1ccc(-c2cccs2)cc1 | > 40 | 0.44 |  | 
Cc1cc(C(=O)C(=O)N2CCN(C(=O)c3ccccc3)C[C@H]2C)ccc1-c1cc[nH]n1 | > 40 | 0.035 | 0.68 | 
CC1CN(C(=O)c2ccccc2)CCN1C(=O)C(=O)c1ccc(-c2cc[nH]n2)cc1 (racemic) | > 40 | 0.16 | 2.4 | 
CC1CN(C(=O)c2ccccc2)CCN1C(=O)C(=O)c1ccc(-c2ccn(C)n2)cc1 (racemic) | > 40 | 1.8 |  | 
CC1CN(C(=O)c2ccccc2)CCN1C(=O)C(=O)c1ccc(-c2cnn(C)c2)cc1 (racemic) | > 40 | 0.11 |  | 
CC1CN(C(=O)c2ccccc2)CCN1C(=O)C(=O)c1ccc(-n2nccn2)cc1 (racemic) | > 40 | 0.87 | 6.2 | 
CC(=O)c1cc(-c2ccc(C(=O)C(=O)N3CCN(C(=O)c4ccccc4)CC3C)cc2)cs1 (racemic) | > 40 | 0.91 |  | 
CC1CN(C(=O)c2ccccc2)CCN1C(=O)C(=O)c1ccc(-n2cncn2)cc1 (racemic) | > 40 | 0.94 | > 10 | 
CC1CN(C(=O)c2ccccc2)CCN1C(=O)C(=O)c1ccc(-c2cc(N)ncn2)cc1 (racemic) | > 40 | 1.4 |  | 
